The values below come from ChEMBL document CHEMBL2074468, “Identification of multispecific organic anion transporter 2 expressed predominantly in the liver” (FEBS Lett, 1998).

Usually Km stands for the substrate concentration at which the rate is half of its maximum.

In data set [1] the target is T1, Solute carrier family 22 member 7 (Rattus norvegicus, UniProt Q5RLM2).
T1 sequence (Q5RLM2 whole entry): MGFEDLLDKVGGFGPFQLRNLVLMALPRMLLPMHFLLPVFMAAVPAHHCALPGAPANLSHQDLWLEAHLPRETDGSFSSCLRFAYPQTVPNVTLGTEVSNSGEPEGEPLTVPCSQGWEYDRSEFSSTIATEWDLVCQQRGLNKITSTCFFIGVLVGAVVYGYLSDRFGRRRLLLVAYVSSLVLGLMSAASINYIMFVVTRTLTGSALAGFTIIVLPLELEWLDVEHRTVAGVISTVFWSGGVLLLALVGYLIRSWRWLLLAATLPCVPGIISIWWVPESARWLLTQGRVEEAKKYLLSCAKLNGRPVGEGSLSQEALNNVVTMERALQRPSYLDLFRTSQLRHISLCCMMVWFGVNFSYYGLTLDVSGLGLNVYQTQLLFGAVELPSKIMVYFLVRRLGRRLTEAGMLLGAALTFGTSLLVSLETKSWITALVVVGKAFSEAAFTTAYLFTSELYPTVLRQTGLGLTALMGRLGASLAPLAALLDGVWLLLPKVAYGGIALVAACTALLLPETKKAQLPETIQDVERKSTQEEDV
In words: (§1) TP_TRANSPORTER: uptake in Xenopus laevis oocytes. Conditions: oocyte. Format: functional, cell-based. Put shortly:
(§2)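 Oocytes were injected with 10 ng capped L5 cRNA or left as controls, then held 2–3 days at 18°C. Radiolabeled substrates ([14C]α-ketoglutarate 7 μM, [3H]PGE2 6 nM, [3H]methotrexate 1 μM, [14C]acetylsalicylate 20 μM, [14C]PAH 20 μM) were taken up for 1 h in ND96, pH 7.4, at room temperature. Mean±S.E.M., n=5–8.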

Data set [2] has as its target T1, Solute carrier family 22 member 7. The data set is described as follows: TP_TRANSPORTER: inhibition of Salicylate uptake (salicylate: 1 uM, Cefoperazone: 1000 uM) in Xenopus laevis oocytes. Type of data set: functional, cell-based. Conditions: oocyte. The gist of the method:
(§3)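 Rat liver NLT/OAT2 (L5) cRNA (10 ng capped) was injected into defolliculated oocytes, which were kept 2–3 days at 18°C in gentamicin Barth's, pH 7.4. Uptake of 1 μM [14C]salicylate was measured in ND96 (pH 7.4) at room temperature, with or without inhibitor (1 mM; BSP 250 μM). Results are % of L5-mediated uptake without inhibitor, mean±S.E.M., n=5–8 oocytes.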

Data set [3] shares this target. The data set is described as follows: TP_TRANSPORTER: inhibition of Salicylate uptake (salicylate: 1 uM, ICG: 1000 uM) in Xenopus laevis oocytes. Type of data set: functional, cell-based. Particulars: oocyte. Put shortly:
as §3

Data set [4] has the same target. In words: TP_TRANSPORTER: inhibition of Salicylate uptake (salicylate: 1 uM, BSP: 250 uM) in Xenopus laevis oocytes. Format: functional, cell-based. Conditions: oocyte. The gist of the method:
as §3

Data set [5] shares this target. The data set is described as follows: TP_TRANSPORTER: inhibition of Salicylate uptake (salicylate: 1 uM, Rifampicin: 1000 uM) in Xenopus laevis oocytes. Type of data set: functional, cell-based. Particulars: oocyte. Put shortly: as §3
Data set [6] shares this target. The data set is described as follows: TP_TRANSPORTER: inhibition of Salicylate uptake (salicylate: 1 uM, Enalapril: 1000 uM) in Xenopus laevis oocytes. Format: functional, cell-based. Conditions: oocyte. Put shortly:
as §3

Substrate in data set [7]: O=C(O)c1ccccc1O
The data set is described as follows: cells, lysate or membranes named.

Substrate in data set [8]: O=C(O)CCC(=O)C(=O)O
Described as §1. Format: functional, cell-based, Oocyte. The gist of the method: as §2

With `CC[N+](CC)(CC)CC` [TETRYLAMMONIUM], in data set [1], the Activity result is “is not a substrate [-]”.

Turning to `Nc1ccc(C(=O)NCC(=O)O)cc1` [AMINOHIPPURIC ACID], the Activity result in data set [1] was “substrate [+]”.

Turning to `CCN1CCN(C(=O)N[C@@H](C(=O)N[C@@H]2C(=O)N3C(C(=O)O)=C(CSc4nnnn4C)CS[C@H]23)c2ccc(O)cc2)C(=O)C1=O` [CEFOPERAZONE], the Activity result in data set [2] is “inhibitor [(at a rough estimate) 15 % of control]”.

Take `CC(=O)Oc1ccccc1C(=O)O` [ASPIRIN]: in data set [1], the Activity result was “substrate [+]”.

As for `CCCCC[C@H](O)/C=C/[C@H]1[C@H](O)CC(=O)[C@@H]1C/C=C\CCCC(=O)O` [DINOPROSTONE], in data set [1], the Activity result was “substrate [+]”.

In the case of `CC1(C)C(/C=C/C=C/C=C/C=C2/N(CCCCS(=O)(=O)[O-])c3ccc4ccccc4c3C2(C)C)=[N+](CCCCS(=O)(=O)[O-])c2ccc3ccccc3c21.[Na+]` [INDOCYANINE GREEN], in data set [3], the Activity entry is “inhibitor [(at a rough estimate) 10 % of control]”.

As to `O=C1OC(c2ccc(O)c(S(=O)(=O)[O-])c2)(c2ccc(O)c(S(=O)(=O)[O-])c2)c2c(Br)c(Br)c(Br)c(Br)c21.[Na+].[Na+]` [SULFOBROMOPHTHALEIN SODIUM], the Activity entry in data set [4] is “inhibitor [(at a rough estimate) <5 % of control]”.

Take `CO[C@H]1/C=C/O[C@@]2(C)Oc3c(C)c(O)c4c(O)c(c(/C=N/N5CCN(C)CC5)c(O)c4c3C2=O)NC(=O)/C(C)=C\C=C\[C@H](C)[C@H](O)[C@@H](C)[C@@H](O)[C@@H](C)[C@H](OC(C)=O)[C@@H]1C` [RIFAMPIN]: the Activity entry in data set [5] is “inhibitor [(at a rough estimate) 15 % of control]”.

For the molecule `CCOC(=O)[C@H](CCc1ccccc1)N[C@@H](C)C(=O)N1CCC[C@H]1C(=O)O`, the Activity result in data set [6] is “inhibitor [(at a rough estimate) 80 % of control]”.

On to `CN(Cc1cnc2nc(N)nc(N)c2n1)c1ccc(C(=O)N[C@@H](CCC(=O)O)C(=O)O)cc1` [METHOTREXATE], for which the Activity entry in data set [1] is “substrate [+]”.

B1: Solute carrier family 22 member 7 (Rattus norvegicus) (protein)
chain: MGFEDLLDKVGGFGPFQLRNLVLMALPRMLLPMHFLLPVFMAAVPAHHCALPGAPANLSHQDLWLEAHLPRETDGSFSSCLRFAYPQTVPNVTLGTEVSNSGEPEGEPLTVPCSQGWEYDRSEFSSTIATEWDLVCQQRGLNKITSTCFFIGVLVGAVVYGYLSDRFGRRRLLLVAYVSSLVLGLMSAASINYIMFVVTRTLTGSALAGFTIIVLPLELEWLDVEHRTVAGVISTVFWSGGVLLLALVGYLIRSWRWLLLAATLPCVPGIISIWWVPESARWLLTQGRVEEAKKYLLSCAKLNGRPVGEGSLSQEALNNVVTMERALQRPSYLDLFRTSQLRHISLCCMMVWFGVNFSYYGLTLDVSGLGLNVYQTQLLFGAVELPSKIMVYFLVRRLGRRLTEAGMLLGAALTFGTSLLVSLETKSWITALVVVGKAFSEAAFTTAYLFTSELYPTVLRQTGLGLTALMGRLGASLAPLAALLDGVWLLLPKVAYGGIALVAACTALLLPETKKAQLPETIQDVERKSTQEEDV
B1: the results for the Km in data set [7] and in data set [8] were 88.8 µM and 17.8 µM, respectively.
